Calls of active or inactive are those of the source. The calls are words filed in the database; no cut-off is given here.
target: Bifunctional purine biosynthesis protein ATIC (Homo sapiens, UniProt P31939); test: Inhibition of human AICAR Tfase
How it was run: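 Human ATIC transformylase activity assay run per the cited earlier method. IC50 measured in a mix of 25 nM ATIC, 50 μM AICAR substrate and 8.5 μM 10-formyltetrahydrofolate cofactor, the cofactor made in-house by a modified literature route. Inhibition mode was also examined with 0.1 mg/mL saponin present.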

Row | SMILES | IC50 | Activity | Ki
1 | Cc1cc(N)ccc1/N=N/c1cc(S(=O)(=O)O)c2cccc(S(=O)(=O)O)c2c1 | 7.6 µM | – | –
2 | CC(CC(=O)O)[C@H]1CC[C@@]2(C)[C@@H]3C(=O)C[C@H]4C(C)(C)[C@@H](O)CC[C@]4(C)[C@H]3C(=O)C[C@]12C (single isomer, unassigned) | – | inactive | –
3 | CC1CCC2N(C1)CC1C3(O)CC45OC6(O)C(O)CCC4(C)C6CCC5C3(O)CC(O)C13C(C)(O)C23O (stereo not given) | – | inactive | –
4 | Cc1ccc(S(=O)(=O)Nc2cc([N+](=O)[O-])c3scnc3c2)cc1 | 36.1 µM | – | –
5 | CC(C)(O)/C=C/C(=O)[C@](C)(O)[C@H]1[C@H](O)C[C@@]2(C)[C@@H]3CC=C4[C@@H](C=C(O)C(=O)C4(C)C)[C@]3(C)C(=O)C[C@]12C | – | inactive | –
6 | Nc1cccc2cc(S(=O)(=O)Nc3ccc(C(=O)O)cc3)ccc12 | 4.1 µM | – | –
7 | CC1=NN(c2ccc(S(=O)(=O)O)cc2)C(=O)C1/N=N/c1ccc(S(=O)(=O)Nc2ccccc2)c(C)c1 (stereo not given) | 11.6 µM | – | –
8 | CC1=NN(c2cc(Cl)c(S(=O)(=O)O)cc2Cl)C(=O)C1/N=N/c1ccc(S(=O)(=O)O)cc1 (stereo not given) | 20.1 µM | – | –
9 | CC(C)[C@H](C)/C=C/[C@@H](C)[C@H]1CC[C@H]2C3=CC=C4C[C@@H](O)CC[C@]4(C)[C@H]3CC[C@]12C | – | inactive | –
10 | CN1CCN(c2ccc3[nH]c(-c4ccc5[nH]c(-c6ccc(O)cc6)nc5c4)nc3c2)CC1 | – | inactive | –
11 | NS(=O)(=O)c1cccc2cc(/N=N/c3cccc4c(S(=O)(=O)O)cccc34)ccc12 | 0.6 µM | – | 0.154 µM
12 | O=C(O)C1=C/C(=C/C(c2ccccc2)c2cc(C(=O)O)c(O)c3ccccc23)c2ccccc2C1=O (stereo not given) | 204 µM | – | –
13 | CC(=O)Nc1ccc(S(=O)(=O)Nc2cnc3ccccc3n2)cc1 | 54.7 µM | – | –
14 | C[C@@H]1O[C@@H](O[C@H]2C[C@@H](O)[C@]3(CO)[C@H]4[C@H](O)C[C@]5(C)[C@@H](C6=CC(=O)OC6)CC[C@]5(O)[C@@H]4CC[C@]3(O)C2)[C@H](O)[C@H](O)[C@H]1O | – | inactive | –
15 | C[C@]12CC[C@H]3[C@@H](CCC4=CC(=O)CC[C@@H]43)[C@@H]1CCC2OC1(O)C(=O)c2ccccc2C1=O (stereo not given in full) | – | inactive | –
16 | O=S(=O)(O)c1cc(/N=[N+](\[O-])c2cc(S(=O)(=O)O)c3ccccc3c2)cc2ccccc12 | 7.8 µM | – | –
17 | Cc1ccc(S(=O)(=O)N/N=C2/C=C3CC[C@H]4[C@@H]5CC[C@H]([C@H](C)CCCC(C)C)[C@@]5(C)CC[C@@H]4[C@@]3(C)CC2)cc1 | 9.6 µM | – | –
18 | COc1ccc(C(=O)O[C@H]2CC[C@@]3(C)[C@@H]4CC[C@H]5[C@]6(O)C[C@H](O)[C@@]7(O)[C@@H](CN8C[C@@H](C)CC[C@H]8[C@@]7(C)O)[C@]6(O)C[C@@]53O[C@]24O)cc1OC [VERATRIDINE] | 231 µM | – | –
19 | Cc1ccc2nc(-c3ccc(NC(=O)c4ccc(N)cc4)c(S(=O)(=O)O)c3)sc2c1 | 16.9 µM | – | –
20 | C[C@H](CCC(=O)O)[C@H]1CC[C@H]2[C@@H]3CC[C@@H]4C[C@@H](O)CC[C@]4(C)[C@H]3C[C@H](O)[C@]12C | – | inactive | –
21 | C[C@]12CC[C@H]3[C@@H](CCC4=CC(=O)CC[C@@]43C)[C@@H]1CC[C@@H]2C(=O)COS(=O)(=O)c1ccc(Br)cc1 | 13.9 µM | – | –
22 | Cc1ccc(OS(=O)(=O)c2ccc(/N=N/c3c(C)[nH]n(-c4ccc(Cl)cc4S(=O)(=O)O)c3=O)cc2)cc1 | 3.3 µM | – | –
23 | O=C(O)c1cc(C(=O)C(=O)c2cc(C(=O)O)c(O)c3ccccc23)c2ccccc2c1O | 8.8 µM | – | –
24 | O=S(=O)(O)c1ccc(/N=N/c2ccc(/N=N/c3ccc(O)c4cccc(S(=O)(=O)O)c34)cc2)cc1 | 11.6 µM | – | –

From ChEMBL document CHEMBL1149296, “Virtual screening of human 5-aminoimidazole-4-carboxamide ribonucleotide transformylase against the NCI diversity set by use of AutoDock to identify novel nonfolate inhibitors” (J Med Chem, 2004)
